Like-named read-outs stand apart in the source and are kept apart here.
How the values were obtained:
InhA [1] = target: T1, InhA (Mycobacterium tuberculosis, UniProt P9WGR1); test: [32P]-NAD+ direct dissociation kinetics; type: binding; conditions: 32P-NAD+ direct dissociation method
Summary of the method: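 InhA expressed in E. coli BL21(DE3) pLysS and purified by Ni2+-NTA and size exclusion. Ternary complex formed with 15 μM InhA, 20 μM NAD+ plus [32P]-NAD+, and 200 μM inhibitor in 30 mM PIPES pH 6.8, 150 mM NaCl, 1 mM EDTA. Spin column removed free ligand; rapid dilution into buffer started dissociation. Timed aliquots ultrafiltered (10 kDa). Run at 20 °C, or 25 °C for two compounds. kon,overall from koff via Equation 5.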

InhA [2] = target: T1, InhA; test: Progress curve analysis of InhA inhibition; type: biochemical; conditions: for kon, overall: (k5+k6)/Ki^app; for k5: EI to EI*; for k6: EI* to EI; for tR: residence time from progress curve analysis
M. tuberculosis = test: MIC determination, microplate Alamar Blue assay; type: cell-based; conditions: 37 °C, 6 days + 24 h
InhA [3] = target: T1, InhA; test: Second-harmonic generation; type: binding; conditions: 10 μM compound
[4] = 20 °C, calculated from Ki^app, Ki^*app, k6
[5] = read-out: Ki^*app, 20 °C, final EI* complex
[6] = read-out: Ki^app, 20 °C, initial EI complex

T1 sequence (P9WGR1 whole entry, looked up): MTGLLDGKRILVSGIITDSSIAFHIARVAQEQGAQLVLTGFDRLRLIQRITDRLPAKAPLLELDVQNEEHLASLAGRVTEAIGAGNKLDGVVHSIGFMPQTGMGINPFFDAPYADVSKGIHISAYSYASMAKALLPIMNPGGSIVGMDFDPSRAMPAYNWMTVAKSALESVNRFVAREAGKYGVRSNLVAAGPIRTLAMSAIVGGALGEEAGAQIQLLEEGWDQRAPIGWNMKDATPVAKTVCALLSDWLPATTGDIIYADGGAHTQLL

SMILES	tR direct dissociation (InhA [1]; 20 °C) [min]	kon, overall (InhA [2]; 20 °C) [M⁻¹ s⁻¹]	k5 (InhA [2]; [4]) [min⁻¹]	k6 (InhA [2]; 20 °C) [min⁻¹]	tR (InhA [2]; 20 °C) [min]	Ki (InhA [2]; [5]) [nM]	Ki (InhA [2]; [6]) [nM]	MIC (M. tuberculosis) [µg/mL]	Ki (InhA [2]; Ki^*app, 20 °C, final EI* complex) [nM]	Ki (InhA [2]; Ki^app, 20 °C, initial EI complex) [nM]	kon (InhA [2]; read-out: kon, overall) [M⁻¹ s⁻¹]	time course of SHG conformational change (InhA [3]; 30-min time course)	increase in SHG intensity (InhA [3]; 30 min after addition, His-tagged InhA, N = 4, mean ± SE) [%]	tR direct dissociation (InhA [1]; 25 °C) [min]	k5 (InhA [2]; 25 °C, calculated) [min⁻¹]	k6 (InhA [2]; 25 °C) [min⁻¹]	tR (InhA [2]; 25 °C) [min]
CCCCCCc1ccc(Oc2ccccc2C)c(O)c1 [PT70]	40 ± 4	20000	0.23	0.036 ± 0.010	30 ± 7	29 ± 4	210 ± 34	3.13	–	–	–	–	–	–	–	–	–
CCCCCCc1ccc(Oc2ccccc2Cl)c(O)c1 [PT91]	148 ± 13	41700	0.12	0.013 ± 0.005	90 ± 37	5 ± 2	52 ± 25	1.56	–	–	–	–	–	–	–	–	–
CCCCCCc1ccc(Oc2ccccc2F)c(O)c1 [PT113]	31 ± 5	–	0.18	0.026 ± 0.004	38 ± 5	–	–	–	27 ± 1	220 ± 6	16000	–	–	–	–	–	–
CCCCCCc1ccc(Oc2ccccc2C#N)c(O)c1 [PT119]	47 ± 4	8330	5.0	0.020 ± 0.0040	50 ± 0.4	40 ± 1	10000 ± 2000	2.5	–	–	–	require a longer time to reach a plateau compared to PT155	13.1± 0.8	–	–	–	–
Cc1ccccc1Oc1ccc(Cn2cc(-c3ccccc3)nn2)cc1O [PT163]	–	–	–	–	–	–	–	–	–	–	–	–	–	114 ± 18	3.20	0.0092 ± 0.002	113 ± 28

Source: publication PMC5357606 (Journal of the American Chemical Society, 2017)
